The target of data set [1] is Human immunodeficiency virus type 1 reverse transcriptase (Human immunodeficiency virus 1, UniProt Q72547, D67N/L210W/M41L/T215Y). In words: Inhibition of HIV1 reverse transcriptase M41L/D67N/L210W/T215Y mutant by steady state nucleotide incorporation assay. In outline: (§1)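 Steady-state kinetics for WT or 4Y p66/p51 RT on activated calf thymus DNA, with template in excess. Rates come from linear regression of [3H]dNTP incorporation over a time course, with increasing NRTI. Km and Ki are fitted with a competitive inhibition equation (Marquardt-Levenberg); two-tailed t-tests.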

Data set [2] relates to Human immunodeficiency virus type 1 reverse transcriptase (Human immunodeficiency virus 1), Q72547 [M41L,D67N,L210W,T215Y]. The experiment in a line: Ratio of Ki to Km for HIV1 reverse transcriptase M41L/D67N/L210W/T215Y mutant by steady state nucleotide incorporation assay. Put shortly:
as §1

Data set [3] has as its target Human immunodeficiency virus type 1 reverse transcriptase (Human immunodeficiency virus 1) (UniProt Q72547). In words: Ratio of Ki to Km for HIV1 reverse transcriptase by steady state nucleotide incorporation assay. In outline:
as §1

In data set [4] the test system is Human immunodeficiency virus 1. The experiment in a line: Ratio of Ki/Km for HIV1 reverse transcriptase M41L/D67N/L210W/T215Y mutant to Ki/Km for wild-type reverse transcriptase. Put shortly:
as §1

The target of data set [5] is T1, Human immunodeficiency virus type 1 reverse transcriptase (Human immunodeficiency virus 1, UniProt Q72547). In words: Inhibition of HIV1 reverse transcriptase by steady state nucleotide incorporation assay. Put shortly:
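Steady-state assay with activated calf thymus DNA as template in excess; rates from linear regression of [3H]dNTP incorporation over time; Km and Ki fitted to competitive inhibition equation (constant Vmax) over increasing NRTI concentrations; two-tailed t tests.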

The subject of data set [6] is Human immunodeficiency virus 1. In words: Ratio of Ki for HIV1 reverse transcriptase M41L/D67N/L210W/T215Y mutant to Ki for wild-type reverse transcriptase. Put shortly:
as §1

Data set [7] concerns the target Human immunodeficiency virus type 1 reverse transcriptase (Human immunodeficiency virus 1) (UniProt Q72547). The experiment in a line: Inhibition of HIV1 reverse transcriptase assessed as dCTP level required to form 80% of binary enzyme complex formation with drug-terminated primer in posttranslocation state by site-specific foot printing assay. In outline: (§2)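 Site-specific footprinting uses a radiolabelled template with WT or 4Y p66/p51 RT in pH 7 cacodylate buffer with 6 mM MgCl2. The primer is chain-terminated with 10 μM analogue (20 min, 37°C), then the next nucleotide dCTP is added at varying levels for 10 min at 37°C. Complexes are treated with KOONO and resolved on urea gels. The value is the dCTP level giving 50% or 80% posttranslocated complex; ≥3 experiments.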

Data set [8] relates to Human immunodeficiency virus type 1 reverse transcriptase (Human immunodeficiency virus 1), Q72547 [M41L,D67N,L210W,T215Y]. In words: Inhibition of HIV1 reverse transcriptase M41L/D67N/L210W/T215Y mutant assessed as dCTP level required to form 80% of binary enzyme complex formation with drug-terminated primer in posttranslocation state by site-specific foot printing assay. In outline:
as §2

Data set [9] deals with T1, Human immunodeficiency virus type 1 reverse transcriptase. In words: Binding affinity to ternary complex of HIV1 reverse transcriptase with primer/template in presence of dCTP substrate.
Data set [10] deals with Human immunodeficiency virus type 1 reverse transcriptase (Human immunodeficiency virus 1), Q72547 [M41L,D67N,L210W,T215Y]. The experiment in a line: Ratio of Kcat to Km for HIV1 reverse transcriptase M41L/D67N/L210W/T215Y mutant assessed as nucleotide excision activity in presence of 0.5 uM dCTP. Put shortly: (§3)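 Purified heterodimeric p66/p51 HIV-1 RT (WT or M41L/D67N/L210W/T215Y). ATP plus a dNTP mix containing the next nucleotide dCTP (0.5 or 10 μM) is then added at 37°C. Excised/rescued product is followed over time on denaturing urea gels. ATP Km and Vmax give kcat/Km; means of ≥3 experiments. Ratios are 4Y/WT or 0.5/10 μM dCTP.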

Data set [11] deals with Human immunodeficiency virus type 1 reverse transcriptase (Human immunodeficiency virus 1) (UniProt Q72547). The experiment in a line: Ratio of Kcat to Km for HIV1 reverse transcriptase assessed as nucleotide excision activity in presence of 10 uM dCTP. Put shortly:
as §3

For data set [12] the target is unchanged. The experiment in a line: Ratio of Kcat/Km for HIV1 reverse transcriptase in presence of 0.5 uM dCTP to Kcat/Km for reverse transcriptase in presence of 10 uM dCTP by nucleotide excision activity assay. Put shortly:
as §3

Data set [13] concerns Human immunodeficiency virus type 1 reverse transcriptase (Human immunodeficiency virus 1), Q72547 [M41L,D67N,L210W,T215Y]. In words: Ratio of Kcat/Km for HIV1 reverse transcriptase M41L/D67N/L210W/T215Y mutant in presence of 0.5 uM dCTP to Kcat/Km for reverse transcriptase M41L/D67N/L210W/T215Y mutant in presence of 10 uM dCTP by nucleotide excision activity assay. In outline:
as §3

For data set [14], the target named is Human immunodeficiency virus type 1 reverse transcriptase (Human immunodeficiency virus 1) (UniProt Q72547). In words: Inhibition of HIV1 reverse transcriptase assessed as dCTP level required to form 50% of binary enzyme complex formation with drug-terminated primer in posttranslocation state by site-specific foot printing assay. Put shortly:
as §2

For data set [15], the system named is Human immunodeficiency virus 1. The experiment in a line: Ratio of Kcat/Km for HIV1 reverse transcriptase M41L/D67N/L210W/T215Y mutant to Kcat/Km for wild-type reverse transcriptase assessed as nucleotide excision activity in presence of 0.5 uM dCTP. In outline:
as §3

For data set [16], the system named is Human immunodeficiency virus type 1 reverse transcriptase (Human immunodeficiency virus 1), Q72547 [M41L,D67N,L210W,T215Y]. In words: Ratio of Kcat to Km for HIV1 reverse transcriptase M41L/D67N/L210W/T215Y mutant assessed as nucleotide excision activity in presence of 10 uM dCTP. Put shortly: as §3
In data set [17] the target is Human immunodeficiency virus type 1 reverse transcriptase (Human immunodeficiency virus 1) (UniProt Q72547). In words: Ratio of Kcat to Km for HIV1 reverse transcriptase assessed as nucleotide excision activity in presence of 0.5 uM dCTP. Put shortly: as §3
Data set [18] deals with Human immunodeficiency virus 1. In words: Ratio of Kcat/Km for HIV1 reverse transcriptase M41L/D67N/L210W/T215Y mutant to Kcat/Km for wild-type reverse transcriptase assessed as nucleotide excision activity in presence of 10 uM dCTP. In outline: as §3
The subject of data set [19] is Human immunodeficiency virus type 1 reverse transcriptase (Human immunodeficiency virus 1), Q72547 [M41L,D67N,L210W,T215Y]. In words: Inhibition of HIV1 reverse transcriptase M41L/D67N/L210W/T215Y mutant assessed as dCTP level required to form 50% of binary enzyme complex formation with drug-terminated primer in posttranslocation state by site-specific foot printing assay. Put shortly: as §2

Data set [20] concerns Cc1cn([C@H]2C[C@H](N=[N+]=[N-])[C@@H](COP(=O)(O)O)O2)c(=O)[nH]c1=O. In words: (§4) Activity of HIV1 reverse transcriptase M41L/D67N/L210W/T215Y mutant assessed as nucleotide excision activity in presence of 10 uM dCTP. To be noted: Human immunodeficiency virus 1. In outline: as §3
The test system of data set [21] is C[C@H](Cn1cnc2c(N)ncnc21)OCP(=O)(O)O. The description is as §4. To be noted: Human immunodeficiency virus 1. Put shortly: as §3
For data set [22], the system named is [N-]=[N+]=N[C@H]1C[C@H](n2cnc3c(N)ncnc32)O[C@@H]1COP(=O)(O)O. Described as §4. To be noted: Human immunodeficiency virus 1. In outline: as §3
The subject of data set [23] is Cc1cn([C@H]2C[C@H](N=[N+]=[N-])[C@@H](COP(=O)(O)O)O2)c(=O)[nH]c1=O. The experiment in a line: (§5) Activity of HIV1 reverse transcriptase M41L/D67N/L210W/T215Y mutant assessed as nucleotide excision activity in presence of 0.5 uM dCTP. The note with it: Human immunodeficiency virus 1. Put shortly: as §3
Data set [24] has as its system C[C@H](Cn1cnc2c(N)ncnc21)OCP(=O)(O)O. The description is as §5. The note with it: Human immunodeficiency virus 1. In outline:
as §3

Data set [25] has as its system [N-]=[N+]=N[C@H]1C[C@H](n2cnc3c(N)ncnc32)O[C@@H]1COP(=O)(O)O. Described as §5. The note with it: Human immunodeficiency virus 1. In outline:
as §3

What is called Ki is the dissociation constant of the complex between target and ligand, obtained from inhibition or displacement. Low values mean tighter binding, high ones weaker binding. In the case of `C[C@H](Cn1cnc2c(N)ncnc21)OCP(=O)(O)OP(=O)(O)O`, the figures for the inhibitory constant (Ki) in data set [1] and in data set [5] were 110 nM and 210 nM, respectively. In addition, the Ratio in [2] came to 0.19; in [3], 0.47; in data set [4] it was 0.4. Further, in data set [6], the Ratio Ki is 0.5.

Consider `[N-]=[N+]=N[C@H]1C[C@H](n2cnc3c(N)ncnc32)O[C@@H]1COP(=O)(O)OP(=O)(O)OP(=O)(O)OP(=O)(O)O`, for which the values for the Ki in data set [1] and in data set [5] were 150 nM and 230 nM, respectively. Further, the Ratio in data set [2] came out at 0.26; in data set [3], 0.51; in [4] it was 0.5. In addition, the Ratio Ki in [6] was found to be 0.65.

What is called Kd is the equilibrium constant for the complex coming apart. In the case of `Nc1ncnc2c1ncn2[C@H]1CC[C@@H](COP(=O)(O)O)O1`, the Activity in data set [7] worked out at 0.2 µM; in data set [8], 0.3 µM. Further, the Kd in [9] is 100 nM.

Take `Cc1cn([C@H]2C[C@H](N=[N+]=[N-])[C@@H](COP(=O)(O)OP(=O)(O)OP(=O)(O)O)O2)c(=O)[nH]c1=O`: the Ratio in data set [2] is 0.09; in [3], 0.09; in data set [4] it was 1. Besides, the Ratio Ki in [6] was found to be 1.2.

In the case of `[N-]=[N+]=N[C@H]1C[C@H](n2cnc3c(N)ncnc32)O[C@@H]1COP(=O)(O)O`, the Activity in [7] was 100 µM; in data set [8], > 100 µM; in data set [14], 10 µM; in data set [19], 27 µM. Moreover, the Ratio stood at 1.6 in data set [10]; 0.37 in data set [11]; 1.3 in data set [12]; 1.3 in data set [13]; 3.3 in data set [15]; 1.2 in data set [16]. Also, the Ratio is 0.49 in data set [17] and 3.2 in data set [18].

With `Cc1cn([C@H]2C[C@H](N=[N+]=[N-])[C@@H](COP(=O)(O)O)O2)c(=O)[nH]c1=O` [AZIDOTHYMIDINE MONOPHOSPHATE], the Activity in data set [7] was determined as 31 µM; in data set [8], 50 µM; in data set [14], 8 µM; in data set [19], 8 µM. Besides, the Ratio in [10] came out at 1.3; in data set [11], 0.16; in [12], 1.2; in data set [13], 1.2; in data set [15], 6.8; in data set [16], 1.08. Moreover, the Ratio was 0.19 in data set [17] and 6.8 in [18]. For the same compound, the Kd in [9] was found to be 24900 nM.

As for `Nc1ncnc2c1ncn2[C@H]1CC[C@@H](COP(=O)(O)OP(=O)(O)OP(=O)(O)O)O1` [DDA-TRIPHOSPHATE], the values for the Ki in data set [1] and in [5] were 50 nM and 90 nM, respectively. Also, the Ratio in data set [2] amounted to 0.09; in [3], 0.2; in data set [4], 0.5. For the same compound, the Ratio Ki in [6] was determined as 0.6.

Consider `C[C@H](Cn1cnc2c(N)ncnc21)OCP(=O)(O)O` [TENOFOVIR ANHYDROUS], for which the Activity is 3 µM in data set [7], 2 µM in data set [8], 0.1 µM in [14] and 0.3 µM in data set [19]. Further, the Ratio in data set [10] was 16.4; in [11], 0.15; in data set [12], 7.3; in [13] it was 5.7; in [4], 0.4; in data set [15], 14.9. Moreover, the Ratio in data set [16] was 2.9; in data set [17], 1.1; in [18] it was 19.3. Besides, in data set [9], the dissociation constant Kd was determined as 3200 nM.

On to `Cc1cn([C@H]2C[C@H](N=[N+]=[N-])[C@@H](CO[P@](=O)(O)O[P@](=O)(O)OP(=O)(O)O)O2)c(=O)[nH]c1=O` [ZIDOVUDINE TRIPHOSPHATE], for which the Ki amounted to 47 nM in [1] and 41 nM in [5].

Usually Km stands for the concentration of substrate that gives half-maximal velocity. For “Human immunodeficiency virus type 1 reverse transcriptase (Human immunodeficiency virus 1) (from UniProt Q72547) M41L,D67N,L210W,T215Y”, the Michaelis-Menten constant (Km) was 1200 µM in data set [20]; 960 µM in [21]; 2000 µM in data set [22]; 1400 µM in data set [23]; 590 µM in data set [24]; 2000 µM in data set [25]. The kcat in [20] worked out at 1.3 ×10⁻³ /min; in data set [21], 2.8 ×10⁻³ /min; in data set [22] it was 2.4 ×10⁻³ /min; in [23], 1.8 ×10⁻³ /min; in data set [24], 9.7 ×10⁻³ /min; in data set [25], 3.2 ×10⁻³ /min.

The values above are taken from ChEMBL document CHEMBL1155161, “Effects of the translocation status of human immunodeficiency virus type 1 reverse transcriptase on the efficiency of excision of tenofovir” (Antimicrob Agents Chemother, 2007).
